Results: ChEMBL document CHEMBL3046087, “Aminomethylphosphonic acid accumulation in plant species treated with glyphosate” (J Agric Food Chem, 2008)

How the values were obtained:
Senna occidentalis [1] = assay: Drug level in Senna occidentalis (coffee senna) assessed as AMPA level at growth inhibition I50 level rate measured 7 days post treatment; format: organism-based; settings: in vivo, 168 h
Procedure, shortened: (§1)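 Greenhouse plants (28/22 °C, 13 h photoperiod) were sprayed with glyphosate at each species' I50 rate, with Tween 20-treated controls. Shoots were cut at 7 DAT and rinsed to remove surface herbicide. Pooled ground tissue (1 g) was water-extracted twice with sonication, acidified, and washed with methylene chloride. Extracts were derivatized with heptafluorobutanol/TFAA (90 °C, 1 h) and measured by GC-MS against derivatized standards, in duplicate.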

Vigna unguiculata [2] = assay: Drug level in Vigna unguiculata (cowpea) assessed as AMPA level at growth inhibition I50 level rate measured 7 days post treatment; format: organism-based; settings: in vivo, 168 h; procedure, shortened: as §1
Glycine max [3] = assay: Drug level in non glyphosate-resistant Glycine max (soybean) assessed as AMPA level at growth inhibition I50 level rate measured 7 days post treatment; format: organism-based; settings: in vivo, 168 h; procedure, shortened: as §1
Glycine max [4] = assay: Drug level in glyphosate-resistant Glycine max (soybean) assessed as AMPA level at growth inhibition I50 level rate measured 7 days post treatment; format: organism-based; settings: in vivo, 168 h; procedure, shortened: as §1
[5] = Drug level in non glyphosate-resistant Zea mays (maize) at growth inhibition I50 level rate measured 7 days post treatment; format: organism-based; settings: in vivo, read-out: Drug uptake; procedure, shortened: as §1
[6] = Drug level in Lolium multiflorum (Italian ryegrass) at growth inhibition I50 level rate measured 7 days post treatment; format: organism-based; settings: in vivo, read-out: Drug uptake; procedure, shortened: as §1
[7] = Drug level in glyphosate-resistant Zea mays (maize) at growth inhibition I50 level rate measured 7 days post treatment; format: organism-based; settings: in vivo, read-out: Drug uptake; procedure, shortened: as §1
[8] = Drug level in Abutilon theophrasti (velvetleaf) at growth inhibition I50 level rate measured 7 days post treatment; format: organism-based; settings: in vivo, read-out: Drug uptake; procedure, shortened: as §1
[9] = Drug level in Conyza canadensis (horseweed) at growth inhibition I50 level rate measured 7 days post treatment; format: organism-based; settings: erigeron canadensis, in vivo; read-out: Drug uptake; procedure, shortened: as §1
[10] = Drug level in Pueraria montana var. lobata ( kudzu) at growth inhibition I50 level rate measured 7 days post treatment; format: organism-based; settings: in vivo, read-out: Drug uptake; procedure, shortened: as §1
[11] = Drug level in Desmanthus illinoensis (Illinois bundleflower) at growth inhibition I50 level rate measured 7 days post treatment; format: organism-based; settings: in vivo, read-out: Drug uptake; procedure, shortened: as §1
[12] = Drug level in Sesbania herbacea at growth inhibition I50 level rate measured 7 days post treatment; format: organism-based; settings: in vivo, read-out: Drug uptake; procedure, shortened: as §1
[13] = Drug level in Senna occidentalis (coffee senna) at growth inhibition I50 level rate measured 7 days post treatment; format: organism-based; settings: in vivo, read-out: Drug uptake; procedure, shortened: as §1
[14] = Drug level in Senna obtusifolia (sicklepod) at growth inhibition I50 level rate measured 7 days post treatment; format: organism-based; settings: in vivo, read-out: Drug uptake; procedure, shortened: as §1
[15] = Drug level in Vigna unguiculata (cowpea) at growth inhibition I50 level rate measured 7 days post treatment; format: organism-based; settings: in vivo, read-out: Drug uptake; procedure, shortened: as §1
[16] = Drug level in non glyphosate-resistant Glycine max (soybean) at growth inhibition I50 level rate measured 7 days post treatment; format: organism-based; settings: in vivo, read-out: Drug uptake; procedure, shortened: as §1
[17] = Drug level in glyphosate-resistant Glycine max (soybean) at growth inhibition I50 level rate measured 7 days post treatment; format: organism-based; settings: in vivo, read-out: Drug uptake; procedure, shortened: as §1
Lolium multiflorum = assay: Growth inhibition of Lolium multiflorum (Italian ryegrass) measured 7 days post treatment; format: functional
Zea mays [18] = assay: Growth inhibition of glyphosate-resistant Zea mays (maize) measured 7 days post treatment; format: functional
Erigeron canadensis = assay: Growth inhibition of Conyza canadensis (horseweed) measured 7 days post treatment; format: functional
Glycine max [19] = assay: Growth inhibition of non glyphosate-resistant Glycine max (soybean) measured 7 days post treatment; format: functional
Glycine max [20] = assay: Growth inhibition of glyphosate-resistant Glycine max (soybean) measured 7 days post treatment; format: functional
[21] = system: Pueraria montana var. lobata; assay: Growth inhibition of Pueraria montana var. lobata ( kudzu) measured 7 days post treatment; format: functional
Desmanthus illinoensis = assay: Growth inhibition of Desmanthus illinoensis (Illinois bundleflower) measured 7 days post treatment; format: functional
Sesbania herbacea = assay: Growth inhibition of Sesbania herbacea measured 14 days post treatment
Vigna unguiculata [22] = assay: Growth inhibition of Vigna unguiculata (cowpea) measured 14 days post treatment
Senna obtusifolia = assay: Growth inhibition of Senna obtusifolia (sicklepod) measured 14 days post treatment
Senna occidentalis [23] = assay: Growth inhibition of Senna occidentalis (coffee senna) measured 14 days post treatment
Abutilon theophrasti = assay: Growth inhibition of Abutilon theophrasti (velvetleaf) measured 14 days post treatment
Zea mays [24] = assay: Growth inhibition of non glyphosate-resistant Zea mays (maize) measured 14 days post treatment

## O=C(O)CNCP(=O)(O)O [GLYPHOSATE]
Senna occidentalis [1]
  Drug uptake: 287 ng/g
Vigna unguiculata [2]
  Drug uptake: 4765 ng/g
Glycine max [3]
  Drug uptake: 668 ng/g
Glycine max [4]
  Drug uptake: 119 ng/g
[5]
  concentration at 168 h: 851 ng/g
[6]
  concentration at 168 h: 7430 ng/g
[7]
  concentration at 168 h: 308 ng/g
[8]
  concentration at 168 h: 678 ng/g
[9]
  concentration at 168 h: 26300 ng/g
[10]
  concentration at 168 h: 5560 ng/g
[11]
  concentration at 168 h: 3270 ng/g
[12]
  concentration at 168 h: 38600 ng/g
[13]
  concentration at 168 h: 5910 ng/g
[14]
  concentration at 168 h: 6410 ng/g
[15]
  concentration at 168 h: 26800 ng/g
[16]
  concentration at 168 h: 25000 ng/g
[17]
  concentration at 168 h: 5830 ng/g
Lolium multiflorum
  I50: 220 gAi/ha
Zea mays [18]
  I50: 93 gAi/ha
Erigeron canadensis
  I50: 170 gAi/ha
Glycine max [19]
  I50: 250 gAi/ha
Glycine max [20]
  I50: 250 gAi/ha
[21]
  I50: 77 gAi/ha
Desmanthus illinoensis
  I50: 272 gAi/ha
Sesbania herbacea
  I50: 456 gAi/ha
Vigna unguiculata [22]
  I50: 201 gAi/ha
Senna obtusifolia
  I50: 252 gAi/ha
Senna occidentalis [23]
  I50: 75 gAi/ha
Abutilon theophrasti
  I50: 122 gAi/ha
Zea mays [24]
  I50: 93 gAi/ha
